Assays:
[1] = tested on: Mus musculus; test: Increase in life span (ILS) in mice implanted intraperitoneally with lymphocytic leukemia P388 cells at a nontoxic dose of 100 mg/kg; type: functional; details: P388, ip, route intraperitoneal
[2] = tested on: L1210; test: The compound was tested for cell growth inhibitory activity against lymphoid leukemia L1210 cell line.; type: functional, cell-based; details: Mus musculus
Method in brief: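 Cultured lymphoid leukemia L1210 cells were grown with agent for 48 h. The value is the micromolar concentration that inhibits proliferation to 50% of control growth.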

[3] = tested on: L1210; test: Concentration that causes a mitotic index (number of cells in mitosis divided by total cells) of cultured lymphoid leukemia L1210 cells.; type: functional, Mus musculus
Method in brief: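 Cultured lymphoid leukemia L1210 cells were exposed to agent for 12 h. Mitotic index was taken as the number of cells in mitosis divided by total cells. The value is the micromolar concentration giving a mitotic index of 0.5.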

[4] = tested on: Mus musculus; test: Increase in life span (ILS) in mice implanted intraperitoneally with lymphocytic leukemia P388 cells at a nontoxic dose of 2 mg/kg; type: functional; details: P388, ip, route intraperitoneal
[5] = tested on: Mus musculus; test: Increase in life span (ILS) in mice implanted intraperitoneally with lymphocytic leukemia P388 cells at a nontoxic dose of 100 mg/kg; toxic dose by weight loss when repeated; type: functional; details: P388, ip, route intraperitoneal
[6] = tested on: Mus musculus; test: Increase in life span (ILS) in mice implanted intraperitoneally with lymphocytic leukemia P388 cells at a nontoxic dose of 200 mg/kg; toxic dose by weight loss when repeated; type: functional; details: P388, ip, route intraperitoneal
[7] = tested on: Mus musculus; test: Increase in life span (ILS) in mice implanted intraperitoneally with lymphocytic leukemia P388 cells at a nontoxic dose of 200 mg/kg; type: functional; details: P388, ip, route intraperitoneal
[8] = tested on: Mus musculus; test: Increase in life span (ILS) in mice implanted intraperitoneally with lymphocytic leukemia P388 cells at a nontoxic dose of 50 mg/kg; type: functional; details: P388, ip, route intraperitoneal

Compound | IC50 [2] [µM] | MI0.5 [3] [µM] | also measured
CCOC(=O)Nc1cc2c(nc(SCc3ccc4c(c3)OCO4)n2N)c(N)n1 | 0.17 |  | ILS at 100 mg/kg [1]: 25%
CCOC(=O)Nc1cc2c(c(N)n1)N=C(c1ccccc1)CN2 |  | 0.0028 | ILS at 2 mg/kg [4]: 51%
CCOC(=O)Nc1cc2c(ncn2/N=C/c2ccccc2)c(N)n1 | 0.15 | 0.61 | ILS at 100 mg/kg [5]: 39%
CCOC(=O)Nc1cc2c(nc(SCc3ccccc3)n2N)c(N)n1 | 0.6 | 1.6 | ILS at 200 mg/kg [6]: 39%
CCOC(=O)Nc1cc(N(C)/N=C/c2ccccc2)c2nc[nH]c2n1 | 3.1 |  | 
CCOC(=O)Nc1cc2[nH]c(-c3ccccc3)nc2c(N)n1 | 0.9 | 8 | ILS at 200 mg/kg [7]: 0%
CCOC(=O)Nc1cc(N/N=C/c2ccccc2)c2[nH]c(SCc3ccccc3)nc2n1 | 46 |  | 
CCOC(=O)Nc1cc(N/N=C/c2ccccc2)c(N)c(N)n1 | 4.6 | 15 | ILS at 50 mg/kg [8]: 4%
CCOC(=O)Nc1cc(N/N=C/c2ccccc2)c2[nH]c(S)nc2n1 | 1.5 | 5.5 | ILS at 200 mg/kg [7]: 10%
CCOC(=O)Nc1cc2c(nc(S)n2/N=C/c2ccccc2)c(N)n1 | 0.47 | 11 | ILS at 200 mg/kg [7]: 6%
CCOC(=O)Nc1cc2c(nc(SCc3ccccc3)n2/N=C/c2ccccc2)c(N)n1 | 50 |  | 
CCOC(=O)Nc1cc2c(nc(SCc3ccc(OC)cc3)n2N)c(N)n1 | 0.06 |  | ILS at 100 mg/kg [1]: 24%
CCOC(=O)Nc1cc2c(nc(S)n2N)c(N)n1 | > 30 |  | 
CCOC(=O)Nc1cc(N/N=C/c2ccccc2)c2[nH]cnc2n1 | 0.25 | 0.94 | ILS at 100 mg/kg [5]: 46%
